Converted amounts (≈) assume the structure as drawn.
System: Mycobacterium tuberculosis
Assay: Antibacterial activity against Mycobacterium bovis BCG grown in 7H9 medium after 6 days by resazurin-based fluorescent method
Assay type: functional
Conditions: variant bovis BCG, 144 h
Outline: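 M. bovis BCG at 10⁵ CFU/ml in 7H9 with 0.025% tyloxapol and 2% glucose. Compounds tested as 10 two-fold dilutions from 50 μM. Incubated 6 days at 37 °C, then resazurin added for a further 48 h. Endpoint fluorescence read at excitation 530 nm, emission 590 nm.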

## CN1CCN(c2ccc(NC(=O)c3cc(N(CCCN)Cc4ccccc4)ncn3)cc2)CC1
  MIC: 18.6 µM (≈ 8.55 µg/mL)

Source: ChEMBL document CHEMBL4028901, “Novel Antitubercular 6-Dialkylaminopyrimidine Carboxamides from Phenotypic Whole-Cell High Throughput Screening of a SoftFocus Library: Structure-Activity Relationship and Target Identification Studies” (J Med Chem, 2017)
